Compound activity (PubChem)
S1P3 antag – antagonists of human S1P3 receptor. inhibition, % at 4.98 µM. Q99500. CHO S1P3 NFAT-BLA reporter, FRET fluorescence, antagonist mode. 0.27% of 170,000 active;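 active = inhibition above the plate cutoff, the mean inhibition of test wells on that plate plus 3 SD, cut at about 28% in these data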;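 also: cells challenged with S1P at its EC80 of 0.8 µM; blue over green emission ratio from cleaved BLA substrate after 4 h stimulation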
Target sequence (Q99500 whole entry, looked up): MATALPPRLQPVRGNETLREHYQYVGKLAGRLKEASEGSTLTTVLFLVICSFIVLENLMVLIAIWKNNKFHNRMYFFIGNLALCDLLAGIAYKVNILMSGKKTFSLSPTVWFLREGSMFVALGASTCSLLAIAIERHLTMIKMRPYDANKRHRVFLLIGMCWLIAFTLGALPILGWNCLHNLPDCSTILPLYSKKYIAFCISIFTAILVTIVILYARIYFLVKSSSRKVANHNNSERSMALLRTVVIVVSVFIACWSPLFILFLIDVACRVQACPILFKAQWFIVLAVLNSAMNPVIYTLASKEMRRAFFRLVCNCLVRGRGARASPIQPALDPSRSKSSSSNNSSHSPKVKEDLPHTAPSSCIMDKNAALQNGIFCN
S1P4 antag – human S1P4 receptor antagonism | O95977 | S1P4-expressing cells, antagonist mode, reporter read-out | inhibition, % at 4.98 µM | 0.26% of 220,000 active; in the data active = inhibition above about 29%
Tb hexokinase – blocks Trypanosoma brucei hexokinase 1 activity. inhibition, % at 10 µM. recombinant TbHK1, G6PDH-coupled NADH A340. 0.11% of 220,000 active. AID 1430;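 active = inhibition of 50% or more in the single-dose primary screen; inactive = inhibition below 50%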
Biofilm kill mix – mixtures killing C. albicans biofilm. C. albicans biofilm persisters + clotrimazole, fluorescence viability; primary screen in compound mixtures of four per well. inhibition, % at 7.6 µM. 0.02% of 120,000 active;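 active = inhibition above 30.3% in the primary screen of four-compound pools, then above 30% when the compound was retested; inconclusive = passed the primary limit but could not be retested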;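 also: compounds exposed to preformed 24 h biofilms for 48 h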
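Test system: C. albicans biofilms. Buffer or medium: RPMI/MOPS medium, pH 7.0. Timing: 48 h compound exposure at 37 °C. Technique: Alamar Blue fluorescence. Evaluation: percent inhibition of biofilm viability.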
Dynein transport – blocks dynein driven cargo transport along microtubules; 3617.4 mouse cells, GR-EGFP nuclear translocation imaging; test concentration mostly 20 µM; stimulated with dexamethasone, 1 µM; active compounds read low; z-score, hits read low; 0.47% of 220,000 active; AID 1381;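 active = plate z-score of nuclear minus cytoplasmic receptor signal below a set negative limit, without overly bright fluorescence or cell loss, cut at about -3.5 in these data, passing the limit was not always enough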;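 also: z-score of nuclear minus cytoplasmic ring GR-EGFP intensity difference per well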
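Also added – dexamethasone, 1.0 µM final · Buffer or medium – tet-free, stripped-serum medium · Schedule – induction 48 h, compound 1 h, agonist 30 min · Detection – formaldehyde fixation, Hoechst nuclear stain, 10x automated fluorescence imaging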
S1P4 agonist – agonists of human S1P4 receptor; S1P4-expressing cell line, agonist reporter assay; activation, % at 4.98 µM; 0.35% of 220,000 active; in the data active = activation above about 11%
Dynein confirm – dynein cargo transport inhibition, confirmation; AID 463116; calls only at 20 µM; shares compounds with Dynein transport; 3617.4 GR-EGFP nuclear translocation imaging, dexamethasone-induced; 69% of 1,000 active;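 active = inhibition of receptor movement into the nucleus at or above a set limit in both runs, with normal cell brightness and cell count; inconclusive = limit reached in only one run, brightness and count normal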;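 also: dexamethasone at 1 µM final in well for 30 min; nuclear minus cytoplasmic GR-EGFP mean intensity difference in channel 2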
Of the large screens only hits and unclear results are named; the others gave an inactive call (follow-up assays come after a bar, where shown). Sampled rows, rich in hits. Any-hit rate of the full collection: about 1.3%.

O=C(Cc1ccccc1)c1nnc(-c2ccccc2)o1	none
Cc1[nH]c2ccccc2c1CCC(N)=O	none (no result: Biofilm kill mix)
CCOCCCNCC(=O)NCC1CCCCC1	none
COc1ccc(-c2nnc(Sc3nc4ccccc4o3)c3ccccc23)cc1	Dynein transport -4.2 (no result: S1P3 antag, Biofilm kill mix) | Dynein confirm active
CC1=C(CO)C(=O)OC([C@@H](C)C2CC[C@H]3C4C[C@H]5O[C@]56[C@@H](O)C=CC(=O)[C@]6(C)C4CC[C@]23C)C1 (stereo not given in full)	Dynein transport -3.8 (no result: S1P3 antag, S1P4 antag, S1P4 agonist) | Dynein confirm inconclusive
Cc1nn(-c2ccccc2)c(Cl)c1/C=N/NC(=O)c1ccco1	none (no result: S1P3 antag, Biofilm kill mix)
CCN1CC=C2C(C#N)=C(N)C(C#N)(C#N)C(CCc3ccccc3)C2C1 (stereo not given)	none (no result: Biofilm kill mix) | Dynein confirm inactive
O=C(c1cc2c(F)cccc2s1)N1CCCC1	none
Cc1ccc(SC(=O)c2c(C)noc2-c2cc(C)on2)cc1	Dynein transport -5.1 | Dynein confirm active
CC1=CC(C)(C)Nc2ccc(OC(=O)c3cccnc3)cc21	Dynein transport -3.6 (no result: Biofilm kill mix) | Dynein confirm inactive
Cc1cc([N+](=O)[O-])nn1CC(=O)c1ccccc1	none
CCN(CC)c1ccc(/C=C2\CCC(/C=N/NC(=O)c3ccc(=O)n(C)c3)=C2N2CCOCC2)cc1	none | Dynein confirm active
O=C(O)COc1ccccc1/C=N/NC(=O)c1cc2ccccc2cc1O	none
COc1ccc(-c2nc3ccccc3nc2-c2ccccc2)cc1	none
COc1ccc(C(=O)N(Cc2ccco2)Cc2cccs2)c(O)c1	none (no result: Biofilm kill mix)
CC(C)c1nnc(NC(=O)c2cccs2)s1	none (no result: Biofilm kill mix)
O=C(CCl)N(Cc1ccccc1)c1ccccc1	Dynein transport -5.3 | Dynein confirm active
CCOc1ccccc1C1C2=C(COC2=O)Nc2cc3c(cc21)OCO3 (stereo not given)	none
Cc1ccccc1N1C(=O)CC(Sc2nnc(-c3ccccc3)o2)C1=O (stereo not given)	Dynein transport -7.3 (no result: S1P3 antag, Biofilm kill mix) | Dynein confirm active
NC(=O)Nc1ccc(Cl)cc1	none
O=C(NCCCN1CCOCC1)c1ccc(CSc2ccc(Cl)cc2)cc1	none
O=C(Cc1ccc(-n2c(=O)c3sccc3n(CC(=O)Nc3ccccc3F)c2=O)cc1)NCc1ccco1	none
O=C1CC(Sc2nnc(-c3ccccc3)o2)C(=O)N1c1ccccc1 (stereo not given)	none (no result: Biofilm kill mix)
CNC(=O)COC(=O)c1ccccc1C(=O)c1ccc(Cl)c([N+](=O)[O-])c1	Dynein transport -4.3 | Dynein confirm active
CN1CCN(C2=C(Cl)C(=O)N(c3ccc(Cl)c(Cl)c3)C2=O)CC1	Dynein transport -4.6 (no result: S1P3 antag, Biofilm kill mix) | Dynein confirm inconclusive
C=CCC1(NCc2ccco2)CCN(CC)CC1	none
CCOc1ccc(S(=O)(=O)NN2Cc3ccccc3C2=N)cc1	none
C/C(CCc1oc2c(Br)cc(Br)cc2c1-c1ccc(C)o1)=N\O	Dynein transport -4.1 (no result: S1P3 antag) | Dynein confirm inactive
O=S(=O)(CCSc1ccccn1)c1nc2ccccc2s1	Dynein transport -4 (no result: Biofilm kill mix) | Dynein confirm active
COc1ccccc1-c1noc(-c2ccccc2)n1	none (no result: Biofilm kill mix)
O=C(Nc1ccc(Cl)cc1)/C(=C/c1ccc([N+](=O)[O-])cc1)c1nc2ccccc2s1	none
CCCCC(=O)O[C@]1(C(=O)CO)CC[C@H]2[C@@H]3CCC4=CC(=O)CC[C@]4(C)[C@H]3[C@@H](O)C[C@@]21C	none
COC(=O)C1CCN(C2CC(=O)N(c3cc(C)cc(C)c3)C2=O)CC1 (stereo not given)	none
CS(=O)(=O)c1cc([N+](=O)[O-])c(Sc2nc3ccccc3[nH]2)c([N+](=O)[O-])c1	Dynein transport -3.6 (no result: S1P3 antag, Biofilm kill mix) | Dynein confirm active
CC(=O)N1CC=C2C(C#N)=C(N)C(C#N)(C#N)C(CCc3ccccc3)C2C1 (stereo not given)	none (no result: Biofilm kill mix)
CC(C)CN1CCN(Cc2ccc3ncccc3c2)CC1CCO (stereo not given)	none
Cc1ccc(Nc2nc(N)nc(CN3CCN(C(=O)c4ccco4)CC3)n2)cc1Cl	none (no result: Biofilm kill mix)
Cc1nc([N+](=O)[O-])c(Br)n1CC(=O)c1ccc(Br)cc1	Dynein transport -4.3 (no result: S1P3 antag, Biofilm kill mix) | Dynein confirm active
O=C(CN1CCN(S(=O)(=O)c2ccccc2[N+](=O)[O-])CC1)NC(=O)NCc1ccco1	Dynein transport -3.6 | Dynein confirm inactive
CCCNC(=O)c1nnsc1S(=O)(=O)c1ccc(Cl)cc1	S1P4 antag 64, Biofilm kill mix 34, Dynein transport -4.2 | Dynein confirm active
COC(=O)C1=C(C)N=C2SC(C#N)=C(N)N2C1c1ccc(OC)cc1 (stereo not given)	none (no result: S1P3 antag, Biofilm kill mix)
CCCNC(=O)c1nnsc1S(=O)c1ccc(Cl)cc1 (stereo not given)	S1P4 antag 77, Dynein transport -4.8 | Dynein confirm active
CCCc1nc2oc3c(Cl)ncnc3c2c2c1CCCC2	Dynein transport -5.5 | Dynein confirm inconclusive
CC(C)(C)c1cnnn1-c1ccc(C(=O)CCl)cc1	Dynein transport -4.1 (no result: S1P3 antag, Biofilm kill mix) | Dynein confirm active
Cc1ccc2nc(SCC(=O)Nc3ccc(C(N)=O)cc3)[nH]c2c1	Dynein transport -6.7 | Dynein confirm inactive
C=C(C)CC(Nc1ccc(OC)cc1)c1ccco1 (stereo not given)	none
ClCc1nnc(-c2cc3c(s2)CCCC3)o1	Dynein transport -4.5 | Dynein confirm inconclusive
CC(=O)Cc1nsc(NC(=O)c2ccc(-c3cccc(Cl)c3)o2)n1	none
CCOc1ccc(/C=C/C(=O)c2ccc(-c3ccccc3)cc2)cc1	none
CCOC(=O)c1c(NC(=O)/C=C/C(=O)O)sc(C)c1-c1ccc(C(C)(C)C)cc1	none
O=[N+]([O-])c1ccc(-c2ccc(/C=N/Nc3nc(N4CCCCC4)nc(N4CCCCC4)n3)o2)cc1	none | Dynein confirm inactive
Cc1cccc(N(Cc2ccccc2)C(=O)CCl)c1	Dynein transport -5.7 | Dynein confirm active
CC(=O)C(Cc1cccc(F)c1)(Cc1cccc(F)c1)C(C)=O	none
Cc1nc([N+](=O)[O-])c(Br)n1CC(=O)c1ccccc1	Dynein transport -5.3 (no result: S1P3 antag, Biofilm kill mix) | Dynein confirm active
Cc1cc(NC(=O)c2coc(=O)c(Br)c2)ccc1C(C)C	Dynein transport -5.4 | Dynein confirm active
C=CCn1c(C)cc(C(=O)Cn2ncc(Cl)c(Cl)c2=O)c1C	Dynein transport -4.6 | Dynein confirm active
O=C(/C=C/c1ccccc1)/C=C/c1ccccc1	Dynein transport -7 | Dynein confirm active
CCCCc1cc(O)c(CCCC)c(O)c1	Dynein transport -3.9 (no result: Biofilm kill mix) | Dynein confirm active
O=C1C(Cl)=C(NCCN2CCCCC2)C(=O)c2ccccc21	Dynein transport -4.2 | Dynein confirm active
COCC(C)NC(C(=O)Nc1ccc(C)c(Cl)c1)c1ccccc1 (stereo not given)	none (no result: S1P3 antag, Biofilm kill mix)
